Shown are actives, neighbours in structure and some others; about 1.8% of the full set was active somewhere.
TDP2 inh: TDP2 (human) inhibition, absorbance primary screen; O95551; recombinant TDP2, T5PNP hydrolysis, p-nitrophenol absorbance 415 nm; inhibition, % at 12.8 µM; hit rate 0.34% among 370,000; AID 720702;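 active = inhibition above the mean of all tested compounds plus 3 SD, set per campaign, cut at about 25% in these data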;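 note: 0% = DMSO with enzyme and 100% = buffer with substrate but no TDP2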
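Incubation: 2 h at 37 °C; Test system: recombinant human TDP2; Quantity: enzyme 120 nM; Read-out basis: percent inhibition; Medium: 50 mM Tris-HCl pH 7.5 with Mg2+, KCl, DTT, BSA; Repeats: single replicate; Compound: 12.8 µM single point, 1% DMSO; Signal: epi absorbance; Reagent: 5 mM T5PNP chromogenic substrate; Benchmarks: no-enzyme high, DMSO-plus-enzyme low.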
MBD2 DNA inh: inhibitors of human MBD2 binding to methylated oligonucleotide; TR-FRET; inhibition, % at 4.4 µM; hit rate 0.31% among 370,000; in the data active = inhibition above about 13%
LEDGF integ inh: blocks HIV-1 LEDGF/p75-dependent DNA integration; TR-FRET IN-LEDGF/p75 DNA integration, Eu/Cy5; inhibition, % at 3.7 µM; hit rate 0.64% among 370,000;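 active = inhibition above the screen-wide mean plus 3 SD, cut at about 13% in these data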;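 note: signal is the Cy5 over europium emission ratio at 671 and 618 nm; 0% = plate median of compound wells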
HCV core dimer: blocks dimerization of HCV core protein; TR-FRET GST/Flag-core106 dimerization, 1536-well; inhibition, % at 5 µM; hit rate 0.33% among 300,000; AID 1899;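 active = inhibition above the mean of all tested compounds plus 3 SD, set per screening campaign, cut at about 45% in these data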
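test system = GST/Flag-tagged HCV core106 proteins | probe or stimulus = Eu donor and XL665 acceptor anti-tag antibodies | times = compound-protein-antibody incubation 4 h at 22.5 °C | signal = TR-FRET, excitation 340 nm, emission 617 and 671 nm | measure = percent inhibition of core106 dimerization signal | controls = wells lacking GST-core106 and wells with excess unlabelled core106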
UHRF1 binding: blocks human UHRF1 binding to methylated DNA; Q96T88; UHRF1 binding to methylated oligo, TR-FRET; hit rate 0.75% among 370,000; AID 687016; inhibition, % at 4.4 µM; in the data active = inhibition above about 21%;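 note: UHRF1 SRA domain binding a hemimethylated CpG hairpin DNA probe; 0% = median of test compound wells and 100% = reference inhibitor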
Target sequence (Q96T88 whole entry, looked up, the tested form may be a part): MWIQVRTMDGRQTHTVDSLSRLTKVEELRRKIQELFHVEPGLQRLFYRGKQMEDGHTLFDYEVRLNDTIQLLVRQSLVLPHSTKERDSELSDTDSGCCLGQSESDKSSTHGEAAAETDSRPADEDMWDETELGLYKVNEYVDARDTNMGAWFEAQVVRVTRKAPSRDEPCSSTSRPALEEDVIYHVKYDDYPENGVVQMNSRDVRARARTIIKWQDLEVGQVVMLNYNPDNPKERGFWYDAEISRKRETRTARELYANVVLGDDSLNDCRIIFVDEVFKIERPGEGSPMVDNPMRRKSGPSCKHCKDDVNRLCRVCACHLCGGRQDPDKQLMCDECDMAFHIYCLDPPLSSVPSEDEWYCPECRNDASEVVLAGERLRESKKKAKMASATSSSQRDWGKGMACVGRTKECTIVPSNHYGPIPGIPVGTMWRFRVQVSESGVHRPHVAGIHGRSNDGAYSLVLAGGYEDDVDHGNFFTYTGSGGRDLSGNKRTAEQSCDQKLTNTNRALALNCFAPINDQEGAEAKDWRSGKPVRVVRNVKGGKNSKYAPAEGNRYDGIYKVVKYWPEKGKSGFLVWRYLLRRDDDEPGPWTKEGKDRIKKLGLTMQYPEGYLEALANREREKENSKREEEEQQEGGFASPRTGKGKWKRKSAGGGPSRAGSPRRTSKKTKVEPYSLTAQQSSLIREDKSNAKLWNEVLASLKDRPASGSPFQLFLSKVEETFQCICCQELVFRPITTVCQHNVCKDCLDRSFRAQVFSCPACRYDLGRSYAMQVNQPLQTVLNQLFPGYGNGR
IN multimer act: counter-screen for LEDGF/p75 integration inhibitors: HIV-1 integrase multimerization activators; shares compounds with LEDGF integ inh; AID 1053131; hit rate 17% among 2,000; TR-FRET HIV-1 integrase multimerization, biochemical; activation, % at 7.7 µM; in the data active = activation above about 8.9%
TRFRET interf: counter-screen for LEDGF/p75 integration inhibitors: TR-FRET optical interference; shares compounds with LEDGF integ inh; TR-FRET optical interference counterscreen, HIV-1 IN multimerization; inhibition, % at 7.7 µM; 2,000 tested, under 10 active; AID 1053135;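 active = inhibition above the mean over all tested compounds plus 3 SD, which no compound reached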;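 note: 0% = integrase with antibodies and DMSO and 100% = antibodies without integrase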
IN-LEDGF confirm: confirmation of HIV-1 LEDGF/p75-dependent integration inhibitors | TR-FRET LEDGF/p75-dependent HIV-1 integration, biochemical | AID 1053136 | hit rate 36% among 2,000 | shares compounds with LEDGF integ inh | inhibition, % at 3.7 µM; in the data active = inhibition above about 14%
Starred values were filed as active, the others as inactive.

How did Cc1cccc(C(=O)N=c2c(C#N)cc3c(=O)n4cccc(C)c4nc3n2Cc2ccco2)c1 do in these assays?
TDP2 inh: -10; MBD2 DNA inh: -10; LEDGF integ inh: 17*; HCV core dimer: 60*; UHRF1 binding: 0; IN multimer act: 2; TRFRET interf: -11; IN-LEDGF confirm: 35*

How did CCOc1cc(C(=O)Nc2cccc3ncccc23)cc(OCC)c1OCC do in these assays?
TDP2 inh: 3; MBD2 DNA inh: 0; LEDGF integ inh: 16*; HCV core dimer: 0; UHRF1 binding: -1; IN multimer act: 1; TRFRET interf: -5; IN-LEDGF confirm: -1

Results for O=C(O)c1cc(-c2ccccc2)nc(-c2ccccc2)c1 ?
TDP2 inh: -4; MBD2 DNA inh: 2; LEDGF integ inh: 15*; UHRF1 binding: 1; IN multimer act: 1; TRFRET interf: -5; IN-LEDGF confirm: -10

How did Cc1ccc(-c2csc(NS(=O)(=O)c3cccc(F)c3)n2)o1 do in these assays?
TDP2 inh: -3; MBD2 DNA inh: 3; LEDGF integ inh: 16*; UHRF1 binding: 11; IN multimer act: 9.0*; TRFRET interf: -45; IN-LEDGF confirm: 15*

Results for CCC1COC(c2cccn2Cc2ccc(Cl)cc2)=N1 (configuration not stated) ?
TDP2 inh: 15; MBD2 DNA inh: 4; LEDGF integ inh: 14*; HCV core dimer: -10; UHRF1 binding: 1; IN multimer act: 0; TRFRET interf: 0; IN-LEDGF confirm: -1

How did COc1cc2c(cc1OC)C(C1(O)CCCCC1)NCC2 (configuration not stated) do in these assays?
TDP2 inh: 0; MBD2 DNA inh: -4; LEDGF integ inh: 14*; UHRF1 binding: -2; IN multimer act: 1; TRFRET interf: -3; IN-LEDGF confirm: -12

What do the screens show for `CC1=C(C(=O)Nc2ccccc2)C(c2ccc(C)o2)n2c(s/c(=C/c3ccccc3)c2=O)=N1` (configuration not stated)?
TDP2 inh: -12; MBD2 DNA inh: -1; LEDGF integ inh: -2; HCV core dimer: 22; UHRF1 binding: -2

What do the screens show for `Cc1noc(/C=C/N(C)C)c1S(=O)(=O)N1CCC(C(=O)O)CC1`?
TDP2 inh: 5; MBD2 DNA inh: -1; LEDGF integ inh: 17*; HCV core dimer: -3; UHRF1 binding: 3; IN multimer act: -1; TRFRET interf: 7; IN-LEDGF confirm: 2

What do the screens show for `CC1OC(OCC2OC(Oc3c(-c4ccc(O)cc4)oc4cc(O)cc(O)c4c3=O)C(O)C(O)C2O)C(O)C(O)C1O` (configuration not stated)?
TDP2 inh: 1; MBD2 DNA inh: -6; LEDGF integ inh: 17*; HCV core dimer: -6; UHRF1 binding: 4; IN multimer act: 30*; TRFRET interf: -152; IN-LEDGF confirm: 47*

Results for C[C@H]1[C@H](N(C)C)CC[C@@]23CCCN2C(=O)CCC[C@@H]13 ?
TDP2 inh: 7; MBD2 DNA inh: -2; LEDGF integ inh: 1; UHRF1 binding: 0

What do the screens show for `NC(=O)Cn1c(=O)n(CCC(=O)NCCSCc2ccccc2)c(=O)c2ccccc21`?
TDP2 inh: 13; MBD2 DNA inh: 3; LEDGF integ inh: 64*; HCV core dimer: -1; UHRF1 binding: 1; IN multimer act: -2; TRFRET interf: 10; IN-LEDGF confirm: 1

Results for Cc1ccc(S(=O)(=O)N2CCCC2C(=O)N2CCc3ccccc3C2)cc1C (configuration not stated) ?
TDP2 inh: 9; MBD2 DNA inh: 1; LEDGF integ inh: -1; UHRF1 binding: 5

How did Oc1ccc(N=Nc2cccc(C(F)(F)F)c2)cc1C=Nc1ccc(N2CCOCC2)cc1 do in these assays?
TDP2 inh: 22; MBD2 DNA inh: -3; LEDGF integ inh: 14*; HCV core dimer: -3; UHRF1 binding: -4; IN multimer act: -1; TRFRET interf: 3; IN-LEDGF confirm: 14*

Results for O=C1C(NS(=O)(=O)c2ccc(Br)cc2)=C(N2CCCCC2)C(=O)c2ccccc21 ?
TDP2 inh: -8; MBD2 DNA inh: -8; LEDGF integ inh: -5; HCV core dimer: 6; UHRF1 binding: -7

What do the screens show for `COC(=O)C1=C(O)/C(=C\c2ccc(CNS(=O)(=O)c3ccc(Cl)cc3)o2)N=C1C`?
TDP2 inh: 1; MBD2 DNA inh: 0; LEDGF integ inh: 53*; HCV core dimer: -5; UHRF1 binding: 13; IN multimer act: 5; TRFRET interf: -23; IN-LEDGF confirm: 14*

What do the screens show for `O=C(NCc1cccs1)C1CCC(CNS(=O)(=O)c2cccc3cccnc23)CC1` (configuration not stated)?
TDP2 inh: 3; MBD2 DNA inh: 4; LEDGF integ inh: -5; UHRF1 binding: 4

Results for CCN1CCCCC(NC(=O)c2cc(OC)c(OC)c(OC)c2)C1=O (configuration not stated) ?
TDP2 inh: -10; MBD2 DNA inh: -9; LEDGF integ inh: 7; UHRF1 binding: -5

How did Cc1ccc(S(=O)(=O)NN=C2CC3CCC2(C)C3(C)C)cc1 (configuration not stated) do in these assays?
TDP2 inh: 0; MBD2 DNA inh: 2; LEDGF integ inh: 17*; UHRF1 binding: 0; IN multimer act: 2; TRFRET interf: -9; IN-LEDGF confirm: -3

How did Cn1cc(Cl)c(-c2n[nH]c(=S)n2-c2ccc(F)cc2)n1 do in these assays?
TDP2 inh: 7; MBD2 DNA inh: -1; LEDGF integ inh: 28*; HCV core dimer: 0; UHRF1 binding: -1; IN multimer act: -1; TRFRET interf: 4; IN-LEDGF confirm: -6

What do the screens show for `Clc1ccc(-n2c(SCc3cccc4ccccc34)nnc2-c2ccccc2)cc1`?
TDP2 inh: -1; MBD2 DNA inh: -2; LEDGF integ inh: 0; UHRF1 binding: 1

How did Nc1[nH]c(C(=O)c2ccccc2)c(-c2ccc3ccccc3c2)c1C(=O)NCCc1ccc(Cl)cc1 do in these assays?
TDP2 inh: -10; MBD2 DNA inh: 6; LEDGF integ inh: -2; UHRF1 binding: 2

Results for Nc1ccc(/C=C/C(=O)c2ccco2)cc1 ?
TDP2 inh: 7; MBD2 DNA inh: -15; LEDGF integ inh: -1; HCV core dimer: -3; UHRF1 binding: -23

How did Cc1ccccc1SCC(=O)Nc1ccc(N2CCOCC2)cc1 do in these assays?
TDP2 inh: -2; MBD2 DNA inh: 0; LEDGF integ inh: 0; HCV core dimer: 11; UHRF1 binding: -2

Compound activity: PubChem BioAssay, The Scripps Research Institute Molecular Screening Center
